Bioassay records as filed in PubChem BioAssay.
Compounds with a hit are over-represented: about 1.8% of the library has one in this group of screens.
NPY Y1 blocker: antagonists of human neuropeptide Y receptor Y1. P25929. HEK293-CNG Y1 cells, membrane potential fluorescence; NPY at EC95, then isoproterenol. inhibition, % at 3.6 µM. 1% of 200,000 active;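 active = inhibition above the campaign mean inhibition of all tested compounds plus 3 SD, cut at about 20% in these data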;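 note: 0% = DMSO wells given NPY plus isoproterenol and 100% = isoproterenol alone without NPY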
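Assay system: HEK293 cells with Y1 receptor plus CNG channel | Probe or stimulus: NPY (25 nM), isoproterenol (1 µM), Ro 20-1724 (25 µM) | Timing: Compound incubation 1 h at room temperature, readout 45 min post-stimulation | Measured by: Membrane-potential fluorescent dye readout | Benchmarks: High control isoproterenol alone, low control NPY with isoproterenol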
NPY Y2 blocker: antagonists of human neuropeptide Y receptor Y2. P49146. NPY-Y2 expressing cells, antagonist mode. inhibition, % at 2.7 µM. 0.99% of 140,000 active. AID 793; in the data active = inhibition above about 17%;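 note: 0% = vehicle with agonist challenge and 100% = reference antagonist with challenge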
Target sequence (P49146 whole entry, looked up): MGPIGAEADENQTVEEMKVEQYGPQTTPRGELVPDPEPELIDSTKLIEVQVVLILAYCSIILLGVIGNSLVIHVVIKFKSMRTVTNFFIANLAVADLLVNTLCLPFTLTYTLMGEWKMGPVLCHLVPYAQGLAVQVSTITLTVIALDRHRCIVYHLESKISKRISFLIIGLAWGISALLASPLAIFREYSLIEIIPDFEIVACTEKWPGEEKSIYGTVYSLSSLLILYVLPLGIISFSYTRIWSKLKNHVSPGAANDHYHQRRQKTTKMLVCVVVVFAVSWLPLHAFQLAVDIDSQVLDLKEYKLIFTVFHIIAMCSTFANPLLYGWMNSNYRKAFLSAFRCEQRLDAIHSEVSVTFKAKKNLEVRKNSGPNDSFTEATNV
NPY1 pot ag: human NPY-Y1 potentiation or agonism, primary screen; 0.37% of 220,000 active; activation, % at 3.6 µM; NPY-Y1 expressing cells, potentiator/agonist activation; AID 1304; in the data active = activation above about 33%, passing the limit was not always enough;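 note: cells stimulated with NPY at EC10 then isoproterenol at EC100; 0% = low agonist plus stimulus and 100% = saturating agonist plus stimulus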
NPY-Y2 PAM-ag: potentiators or agonists of human neuropeptide Y receptor Y2 | AID 1359 | 0.45% of 220,000 active | P49146 | activation, % at 3.6 µM | cells expressing NPY-Y2, potentiator/agonist read-out; in the data active = activation above about 27%;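 note: cells stimulated with NPY near EC25 plus isoproterenol at EC100; 0% = vehicle plus submaximal agonist and 100% = vehicle plus saturating agonist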
NPY-Y1 confirm: human NPY-Y1 potentiation or agonism, confirmation; shares compounds with NPY1 pot ag; cell-based NPY-Y1 potentiator/agonist assay; activation, % at 3.6 µM; 20% of 280 active; in the data active = activation above about 45%;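 note: cells challenged with NPY at its EC10 plus isoproterenol stimulus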
NPY-Y2 counter: potentiates or activates NPY-Y2, counter-screen for NPY-Y1 hits | shares compounds with NPY1 pot ag | HEK293-CNG cells, membrane-potential fluorescence (FLIPR), 1536-well | activation, % at 3.6 µM | 20% of 280 active | AID 1649; in the data active = activation above about 33%
NPY-Y1 ag: counter-screen for NPY-Y1 potentiators: agonists of human NPY-Y1; 50% of 280 active; HEK293 Y1-CNGC, membrane potential fluorescence, agonist mode; activation, % at 3.6 µM; shares compounds with NPY1 pot ag;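 active = percent activation above the mean of DMSO-only control wells plus 3 SD of those wells, cut at about 18% in these data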;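 note: cells challenged with isoproterenol plus Ro 20-1724 with no NPY in test wells; Y1 agonism lowers isoproterenol-driven cAMP and reduces probe fluorescence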
NPY-Y2 agonist: counter-screen for NPY-Y1 potentiators or agonists: agonists of NPY-Y2. activation, % at 3.6 µM. 67% of 280 active. HEK293 Y2-CNGC, membrane potential fluorescence, agonist mode. AID 1698. shares compounds with NPY1 pot ag;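 active = activation above the solvent-only control wells' mean plus 3 SD, cut at about 11% in these data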;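 note: 0% = DMSO with isoproterenol and 100% = 40 nM NPY maximal response; agonism lowers cAMP so well fluorescence drops in active wells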
CNGC inh 2: counter-screen for NPY-Y1 potentiators or agonists: CNG channel inhibitors. 42% of 280 active. HEK293-CNG parental, isoproterenol cAMP, membrane potential fluorescence. AID 1704. inhibition, % at 3.6 µM. shares compounds with NPY1 pot ag;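 active = inhibition above the mean of stimulated solvent-only control wells plus 3 SD, cut at about 22% in these data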;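 note: 0% = isoproterenol-stimulated DMSO wells and 100% = unstimulated DMSO wells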
* = called active by the depositor; nt = no result shown.

SMILES	NPY Y1 blocker	NPY Y2 blocker	NPY1 pot ag	NPY-Y2 PAM-ag	NPY-Y1 confirm	NPY-Y2 counter	NPY-Y1 ag	NPY-Y2 agonist	CNGC inh 2
Cc1ccc(Cn2nnc3c(=O)n(CC(=O)OCc4ccccc4)cnc32)cc1	-8	5	49*	28	14	6	18*	11*	30*
O=c1[nH]c(Cc2cccs2)nc2scc(-c3ccc(Cl)cc3)c12	nt	nt	66*	26	30	23	36*	33*	44*
COc1ccc(N/N=C(\C#N)C(=N)SCc2ccccc2)cc1	-4	nt	37*	25	18	6	17	23*	15
CCC/C=C(\CCC)C(NS(=O)(=O)c1cccc2cccnc12)c1ccc(C(=O)OC)cc1 (stereo unspecified)	-1	4	-34	6	nt	nt	nt	nt	nt
O=C1N(C2CCCC2)C[C@@H]2C[C@@H](c3cn[nH]c3-c3ccc(Cl)cc3)N3CCC[C@@]123	-7	nt	39*	4	49*	25	32*	31*	42*
O=C(NN1C(=O)c2ccccc2C1=O)c1ccc2c(c1)C(=O)N(CC1CCCO1)C2=O (stereo unspecified)	nt	nt	-11	-7	nt	nt	nt	nt	nt
O=C(Cc1ccccc1)Nc1scc(-c2ccccc2)c1C(=O)N1CCOCC1	-1	3	15	-17	nt	nt	nt	nt	nt
CCn1ccnc1CN1CCc2c([nH]c3ccccc23)C1C(C)(C)C (stereo unspecified)	-5	nt	34*	15	16	11	7	22*	11
CCCCCc1nnc(NC(=O)Cn2cnc3ccccc3c2=O)s1	8	6	-1	-2	nt	nt	nt	nt	nt
O=C(NC1C/C(=N/O)c2cc3c(cc21)OCO3)C(F)(F)F (stereo unspecified)	4	nt	-8	9	nt	nt	nt	nt	nt
COc1ccccc1Oc1ccc2c(c1)C(=O)N(c1cccc3ncccc13)C2=O	-1	1	43*	24	1	12	1	-5	-13
CCCC(=O)Nc1ccc(NC(=O)CCc2ccccc2)cn1	-5	3	52*	17	-1	1	-8	6	3
COC(=O)CNc1cccc(C(F)(F)F)c1	11	nt	5	-3	nt	nt	nt	nt	nt
CCOc1ccccc1N(CC(=O)NCCSc1ccccc1)S(C)(=O)=O	1	nt	8	1	nt	nt	nt	nt	nt
CN(C)S(=O)(=O)c1ccc(S(=O)(=O)N(Cc2ccco2)Cc2ccccc2Cl)cc1	-10	12	38*	20	0	-3	-8	0	-14
CC(C)(C)OC(=O)C(C)(C)O/N=C(\C(=O)O)c1csc(N)n1	3	nt	1	-5	nt	nt	nt	nt	nt
CN(C)CCCNc1cc(C(C)(C)C)nc2c(-c3ccccc3)cnn12	nt	nt	55*	27	41	34*	25*	20*	35*
CC(C)(C)N(Cc1cc2ccccc2[nH]c1=O)C(=O)c1ccco1	-5	nt	-6	-8	nt	nt	nt	nt	nt
COc1ccc(-c2nn(C)c(=O)[nH]2)cc1	nt	nt	17	-21	nt	nt	nt	nt	nt
CCOC(=O)c1nn(-c2cccc(C)c2)c2nc(-c3ccccc3)c(C#N)c(=O)n12	-2	1	-9	-8	nt	nt	nt	nt	nt
CCn1c(=O)c2c(nc3n2CCN3c2ccccc2)n(C)c1=O	1	nt	-6	-8	nt	nt	nt	nt	nt
CCOc1ccc(/C(O)=C/C(=O)C(=O)Nc2ccc(S(=O)(=O)NC(C)=O)cc2)cc1	4	-1	-20	-8	nt	nt	nt	nt	nt
O=C(Nc1ccccc1)C1=C[C@H](c2ccc3c(c2)OCO3)C[C@H](OCc2ccc(CO)cc2)O1	6	nt	-21	-21	nt	nt	nt	nt	nt
Cc1ccc(-c2nnc(-c3ccc(NC(=O)Cc4cccs4)cc3)o2)cc1	3	0	50*	0	-22	-9	-13	3	0
CN(C)c1ccnc(NCc2ccccc2)c1C#N	1	3	-24	5	nt	nt	nt	nt	nt
SMILES	NPY Y1 blocker	NPY Y2 blocker	NPY1 pot ag	NPY-Y2 PAM-ag	NPY-Y1 confirm	NPY-Y2 counter	NPY-Y1 ag	NPY-Y2 agonist	CNGC inh 2
Cc1ccc(C)c(NC(=O)CN(C)S(=O)(=O)c2cccc3cccnc23)c1	nt	nt	0	10	nt	nt	nt	nt	nt
COc1cccc(NC(=O)c2ccc(NCCCN3CC(C)CC(C)C3)c([N+](=O)[O-])c2)c1 (stereo unspecified)	-1	nt	38*	16	43	26	16	14*	31*
CCOC(=O)/C=C/C(=O)Nc1ccc(Oc2ccccc2)cc1	-10	nt	39*	6	18	12	16	19*	25*
Cc1ccccc1NCC(=O)N/N=C/c1c[nH]c2ccccc12	-10	nt	46*	15	29	25	27*	18*	29*
CCN(CC)C(=O)c1ccccc1NS(C)(=O)=O	1	nt	37*	4	-6	-4	-4	5	-5
Cc1ccccc1OCC(O)CN1CCN(c2ccc(Cl)cc2)CC1 (stereo unspecified)	nt	nt	-32	-39	nt	nt	nt	nt	nt
COC(=O)c1ccc2c(=O)n(CC3CCCO3)c(SCC(=O)Nc3ccc(OC)cc3OC)nc2c1 (stereo unspecified)	nt	nt	6	-28	nt	nt	nt	nt	nt
COc1ccc(C)cc1N=Nc1ccc(O)c2ncccc12	-10	nt	47*	20	49*	42*	57*	53*	51*
C(=Nc1ccc(Nc2ccccc2)cc1)c1ccc2ccccc2c1	-8	4	46*	22	-14	-9	3	0	-1
Cc1[nH]c2ccccc2c1C(=O)CN1C(=O)NC(C)(c2ccc(Cl)cc2Cl)C1=O (stereo unspecified)	-1	-5	56*	28	44	32	32*	18*	27*
O=C1c2ccccc2C(=O)c2c1ccc(C(=O)N1CCCCC1)c2NCCO	2	-2	21	2	nt	nt	nt	nt	nt
O=C(Nc1ccc([N+](=O)[O-])cc1)C(=O)Nc1cccc(C(=O)O)c1	nt	nt	52*	35	36	19	24*	8	35*
CCN(CC)S(=O)(=O)c1cc(NC(=O)Cn2ncc(Cl)c(Cl)c2=O)ccc1C	nt	nt	44*	32	36	19	22*	18*	27*
Cc1cc(C)cc(OCC(O)CN2CCN(Cc3ccc4c(c3)OCO4)CC2)c1 (stereo unspecified)	-2	nt	50*	11	-15	-4	-3	8	-11
CC(Oc1cc(C(F)(F)F)cc(C(F)(F)F)c1)C(=O)NC(N)=O (stereo unspecified)	-13	3	49*	24	46*	29	34*	32*	36*
